Our source for the cytotoxicity values is ChEMBL document CHEMBL4513216, “Probing the Open Global Health Chemical Diversity Library for Multistage-Active Starting Points for Next-Generation Antimalarials” (ACS Infect Dis, 2020).

A short description of the data set: Toxicity liver stage against HepG2, at 10uM. It is filed as cell-based. On the set-up: test concentration 10 uM, cell line HepG2-A16-CD81EGFP. Particulars: human, HepG2-A16-CD81EGFP cells; read-out: INHIBITION
The essentials:
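Uninfected HepG2-A16-CD81EGFP cells, 3 × 10^3 per well, 1536-well, plated on prespotted compound at 10 μM final, parasite-free screening media added to match infected plates; puromycin 10 μM positive, DMSO 0.5% negative; run in parallel with 48 h PbLuc assay at 37 °C, 5% CO2; viability by CellTiter-Glo luminescence, normalized to controls.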
For `N#Cc1ccc(N2CCC(c3nccn3Cc3cscn3)CC2)nc1`, the cytotoxicity at 10 µM was -7.01%.

Consider `NS(=O)(=O)CCNC(=O)C1(c2ccccc2)CC1`, for which the cytotoxicity at 10 µM is -0.18%. For `O=S(=O)(Nc1c(F)cccc1N1CCCC1)c1cncc(F)c1` the value was 3.22%; for `O=C(CCN1CCC(c2cc3ccccc3[nH]2)CC1)N1CCOCC1`, -3.81%; for `Cn1cc(CN2CCCC3(COCCN(c4cccnc4)C3)C2)cn1` (stereo not drawn), -75.6%.

Take `CC(C)c1nsc(N2CCc3sccc3C2)n1`: the cytotoxicity at 10 µM was 20.9%. For `CCc1cc(N2C[C@H](C3CC3)[C@@H](N)C2)nc(N2CCCC2)n1` the value was 0.334%; for `c1cnc(Nc2cc(CCC3CCNCC3)ccn2)cn1`, 55.7%. On to `Cc1ccc(CCNC(=O)N2CCC(Cc3cnn(C)c3)C2)cn1` (stereo not drawn), for which the cytotoxicity at 10 µM was 3.71%.

For the molecule `CC(C)CC(C)NCCCN1CCCN(C)CC1` (stereo not drawn), the cytotoxicity at 10 µM came out at 24.7%. For `O=C(CN1CCCC1Cn1cccn1)NC1CCN(C2CC2)CC1` (stereo not drawn) the value was 5.77%; for `CC1(C)CN=C(N2CCN(CC3CCCCO3)CC2)S1` (stereo not drawn), -1.61%; for `Oc1ccc(-c2c(-c3ccccc3)ncn2C[C@H]2CCCN2)cc1`, 17.5%. With `CC(C)Oc1cccc(C(O)CNC(=O)CCc2ccncc2)c1` (stereo not drawn), the cytotoxicity at 10 µM was -3.82%. For `Cc1cc(N2Cc3cnn(CCO)c3C2)nc(-c2ccccc2O)n1` the value was -162%; for `O=C(CCn1nc(C(=O)Nc2ccccc2)ccc1=O)Nc1nccs1`, -2.83%; for `O=C(c1cccc2c1OCO2)N1CCC(N2CCCC2)CC1`, -2.35%.

Regarding `O=C(NS(=O)(=O)c1ccc2c(c1)OCCO2)c1ccc(Br)cc1F`, the cytotoxicity at 10 µM came to 0.553%. For `Cc1cc(CN2CCCC2c2noc(C3CC3)n2)c2ccccc2n1` (stereo not drawn) the value was 49.5%; for `O=C(NCc1ccccn1)[C@@H]1CCO[C@@H]2CCN(Cc3ccoc3)C[C@H]21`, 5.33%; for `CCOc1ccc(NC(=O)c2cccc(OC)c2OC)cc1`, 1.64%. Consider `COC1COC2(CCN(Cc3cccc(C#N)c3)CC2)C1` (stereo not drawn), for which the cytotoxicity at 10 µM was -1.75%. For `Cc1ccc(NC2CCN(C(=O)c3cccn3C)CC2)nn1` the value was -3.76%; for `CNC(=O)[C@@H]1[C@@H](OC(=O)Nc2ccccc2)C(=O)N(C)C12CCNCC2`, 6.38%; for `CN(C)C(=O)CN1CC[C@H]2[C@H]1CCN2c1ncccn1`, 8.28%. Consider `Cc1cccnc1CNc1cc(N2CCCC2CO)ncn1` (stereo not drawn), for which the cytotoxicity at 10 µM was -10.3%.

In the case of `CCCn1cc(C(=O)NCC(=O)NC2CC2)c(C)n1`, the cytotoxicity at 10 µM is -3.91%.

`CCC[C@H]1CN(C(=O)c2ccc3[nH]c(CO)nc3c2)C[C@@H]1N`: the cytotoxicity at 10 µM was found to be 3.96%. Then `Cc1nc(CN(C)C2CCN(CCc3ccc4c(c3)CCO4)C2)no1` (stereo not drawn), with -12%. For `Cc1ccc(N2CCCC(NCC(=O)NC(C3CC3)C3CC3)C2)nn1` (stereo not drawn) the value was -2.8%; for `c1coc(-c2noc(CN3CCCC3Cn3cncn3)n2)c1` (stereo not drawn), -0.282%; for `O=C1Nc2ccccc2NC12CCN(Cc1nnc(C3CC3)o1)CC2`, -7.03%.

Regarding `CCOCC(=O)N1CCC(c2nc(-c3cccnn3)no2)CC1`, the cytotoxicity at 10 µM is -3.3%. Then `COc1ccc(-c2nnc(SC(C)C(=O)NCC(C)C)[nH]2)c(OC)c1` (stereo not drawn), with 83.5%; and `COc1ccccc1CNC(=O)N1CCCC(CO)C1` (stereo not drawn), with 0.91%; and `O=C(Cc1cccc(F)c1F)N1CCOC(c2cccc(O)c2)C1` (stereo not drawn), with 0.0788%. For `CCOC(=O)CCC(=O)NC(C)c1ccc(NC(=O)CC)cc1` (stereo not drawn), the cytotoxicity at 10 µM stood at 0.097%. `CCCN1CCCn2nc(CNC(=O)C3CCOC3)cc2C1` (stereo not drawn): the cytotoxicity at 10 µM worked out at 0.237%. Take `CN1CCN(CC(NCc2cccc(O)c2)c2ccccc2)CC1` (stereo not drawn): the cytotoxicity at 10 µM is -3.89%. Then `CC1CN(S(=O)(=O)c2cc(S(C)(=O)=O)ccc2Br)c2cccnc2O1` (stereo not drawn), with -0.346%; and `Cc1nnc2n1CCN(C(C(=O)NC(C)C)c1ccccc1)C2` (stereo not drawn), with -5.92%; and `Cc1nc(CN(C)C2CCN(CC3CCCC3)C2)no1` (stereo not drawn), with -5%. As for `COc1cccc(CNCCc2cc(F)cc3c2OCOC3)c1`, the cytotoxicity at 10 µM was -23.1%.

As to `Cc1ccc(C(C)NC(=O)CSCC(N)=O)cc1` (stereo not drawn), the cytotoxicity at 10 µM came to 3.37%.

As to `CCc1nccn1CC1CCCN1S(=O)(=O)N1CCCOCC1` (stereo not drawn), the cytotoxicity at 10 µM was -11.5%.

Turning to `c1ccn(Cc2noc3c2CN(Cc2ccsc2)CC3)c1`, the cytotoxicity at 10 µM came out at 9.37%. Then `Cc1nc(C2CCCN2CCOCC2CC2)no1` (stereo not drawn), with -4.56%; and `Cc1ccc(-n2cc3[nH]c(=O)n(C(C)C)n3c2=O)cc1`, with -8.9%; and `CCc1nc(C2CCCN2c2ncc(C(F)(F)F)cc2Cl)no1` (stereo not drawn), with 5.64%. Then `O=C(CC1CC1)N[C@@H]1CN(Cc2ccc(F)cc2)C[C@@H]2CCCO[C@@H]21`, with 14.9%; and `Cc1cccc(C(=O)N2C[C@@H]3OCCN(CCN4CCCC4)[C@@H]3C2)n1`, with -65%. For `COCCN1CCC(CNC(=O)c2cc(Cl)c[nH]2)CC1` the value was 5.2%; for `O=C(CN1CCCC1c1nc(-c2ccccn2)no1)N1CCNCC1` (stereo not drawn), 9.28%. As to `CCOC(C)c1noc(CN2CCCN(c3ccccn3)CC2)n1` (stereo not drawn), the cytotoxicity at 10 µM is -4.05%. Then `OC(CNCCn1cccn1)c1cccc(Br)c1` (stereo not drawn), with -5.98%. `CC(c1cccc(S(N)(=O)=O)c1)N(C)CCOc1ccccc1` (stereo not drawn): the cytotoxicity at 10 µM was -3.83%.

With `Nc1nc(C2CCN(C(=O)c3cnco3)CC2)cs1`, the cytotoxicity at 10 µM was -3%. As for `Cc1nn(CC(C)C)cc1S(=O)(=O)N(C)Cc1nonc1C`, the cytotoxicity at 10 µM was found to be 11.3%. Then `CC(=O)N1CCCN(C(C)c2ccc(Br)cc2)CC1` (stereo not drawn), with 7.89%. Regarding `CNC(=O)C1CCCN(c2nc(-c3ccco3)nc3c2CCNCC3)C1` (stereo not drawn), the cytotoxicity at 10 µM is -7.74%. For `CC(O)CCn1ccc2[nH]c(=O)c(C#N)cc2c1=O` (stereo not drawn) the value was 5.66%; for `CCc1nnsc1C(=O)NCc1nnc2n1CCC2`, 0.371%; for `CC(C)(C)OC(=O)N1CSC[C@@H]1C(=O)NCc1cccc(C#N)c1`, -5.88%.

On to `CN(Cc1cccc2cccnc12)C1CCS(=O)(=O)C1` (stereo not drawn), for which the cytotoxicity at 10 µM is -0.237%. Regarding `COC(=O)c1ccc(-c2noc(CN(CCO)Cc3cccs3)n2)cc1`, the cytotoxicity at 10 µM turned out to be 6.43%.

`C[C@@H]1CN(Cc2ccoc2)C[C@]12CCN(CC(=O)N(C)C)C2=O`: the cytotoxicity at 10 µM turned out to be 2.11%. With `CC(C)NC(=O)C1CN(C(=O)c2ccco2)CC12CCOCC2` (stereo not drawn), the cytotoxicity at 10 µM was -0.516%. `CCC(NC(=O)NCC(=O)Nc1ccc(F)cc1)c1ccncc1` (stereo not drawn): the cytotoxicity at 10 µM is -10.9%. For `Cc1cc(-c2cc(N)c(=O)n(CC(=O)NCC3CCCCC3)n2)c(C)o1` the value was -21.1%; for `N[C@H]1CN(S(=O)(=O)c2ccccc2)C[C@@H]1C1CC1`, -14.3%. Then `CC1=NOC(C(=O)N(C)CCCn2nc(C)cc2C)C1` (stereo not drawn), with 3.53%; and `CCc1cc(CN(C)C(=O)CN2CC(c3ccccc3)CC2=O)on1` (stereo not drawn), with -4.81%. Then `CC(C)(C)c1nnc(CN2CCOC(Cn3cccn3)C2)o1` (stereo not drawn), with -10.2%. Turning to `c1cnc(N2CCC3(CCN(CC4CCOC4)C3)CC2)nc1` (stereo not drawn), the cytotoxicity at 10 µM is -0.877%. Then `CC(=O)c1ccc(S(=O)(=O)N2CCC(c3n[nH]c(C)n3)CC2)cc1`, with -5.24%; and `Cc1ccc(N2CCC3(CC2)COCCN(c2nccs2)C3)nn1`, with -107%; and `COCC(c1ccccn1)N(C)C(=O)c1cc(-c2ccc(O)cc2)n[nH]1` (stereo not drawn), with -4.07%. Then `CC(=O)N(Cc1noc(C2CC2)n1)C1CCN(CC(=O)NC2CC2)C1` (stereo not drawn), with -3.67%; and `CC(C)OCc1ncn2c1CN(CC1CC1)CCC2`, with -68.9%; and `CN(C)CC1(O)CCN(S(=O)(=O)c2cccc(F)c2)C1` (stereo not drawn), with 2.36%. For `COCCCNC(=O)Nc1cc(-c2ccccc2C)nn1CCO` the value was -0.267%; for `CS(=O)(=O)NCC(=O)N[C@H]1CN(c2cnccn2)C[C@@H]1C1CC1`, -7.24%. Take `CC(=O)N(Cc1ncc(C)o1)C1CCN(CCn2cccn2)C1` (stereo not drawn): the cytotoxicity at 10 µM amounted to 6.49%.

For the molecule `Cn1cc(NC(=O)N2CCC(CN3CCCC3)CC2)ccc1=O`, the cytotoxicity at 10 µM was -11.5%. For the molecule `O=C(N[C@@H]1CCN(C(=O)c2ccc(F)cc2Cl)C[C@H]1O)c1ccccn1`, the cytotoxicity at 10 µM is -0.0395%.

On to `CC(CC(=O)c1ccco1)NC(=O)c1ccon1` (stereo not drawn), for which the cytotoxicity at 10 µM is -17.9%. Take `NC(=O)c1cnc(NC2CC2)nc1CCNC(=O)Cc1ccccc1`: the cytotoxicity at 10 µM amounted to 4.44%. Then `O=C1NCCN(C(=O)CN2CCOC2=O)C1c1cccc(F)c1` (stereo not drawn), with 8.91%. For `CN(CCn1ccnc1-c1ccccn1)S(C)(=O)=O` the value was 12%; for `CC(=O)N1CCN(C(=O)c2c(Cl)c3ccccc3n2C)CC1`, 12.5%. For `Cc1cccc(C(C(=O)NCCCc2ccccn2)N(C)C)c1` (stereo not drawn) the value was -7.16%; for `Cc1ccc(N2CCC(NC(C)c3cccs3)CC2)nc1` (stereo not drawn), -9.64%; for `COCCC1(CNC(=O)NCC2CCCS2)CCCC1` (stereo not drawn), 0.96%. Consider `CCCSc1ncccc1C(=O)NCc1ccc(S(N)(=O)=O)cc1`, for which the cytotoxicity at 10 µM is 6.02%. Regarding `Cc1cc(C)n(CC2CCCCN2C(=O)c2ccsc2)n1` (stereo not drawn), the cytotoxicity at 10 µM is -10.3%.

As for `O=C(c1cscn1)N1CCC2(CCN(Cc3cccs3)CC2)C1`, the cytotoxicity at 10 µM stood at 3.91%.

Turning to `CCOCC(O)CN1CCN(C(=O)c2cc(F)cc(F)c2)CC1` (stereo not drawn), the cytotoxicity at 10 µM amounted to 8.1%. For `O=C(COc1ccccc1O)N1CCOC(C(F)(F)F)C1` (stereo not drawn) the value was -2.3%.
